Rows were chosen to be rich in hits. Some 3.3% of all compounds tested hit in one or more screens of this group.
GAA850 FXN act: increases GAA850 frataxin promoter reporter activity. AID 540364. activation, % at 6 µM. HEK293 lucGAA850 FXN promoter luciferase reporter, 24 h; percent of 10 µM SAHA response. 360,000 compounds, 0.56% hits;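 active = activation above the average of all compounds screened plus 3 SD, cutoff fixed separately per campaign, cut at about 7.5% in these data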
ABCB6 inh 2: human ABCB6 transporter inhibition | fluorescence ratio to DMSO, % at 10 µM | K562-ABCB6 porphyrin accumulation, flow cytometry, 1 h; hits give low values | 360,000 compounds, 0.19% hits | Q9NP58;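 active = fluorescence ratio to DMSO below 75%, the collection mean minus 3 SD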;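 also: signal is porphyrin accumulated inside mitochondria; lower ratio means ABCB6 inhibition with less porphyrin fluorescence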
STAT3 act: STAT3 signaling activation; U3A cells, IL-6 STAT3-luciferase reporter, luminescence; 100% = signal with IL-6 EC80 alone; activation (% of control), % at 5.6 µM; 190,000 compounds, 0.91% hits;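 active = activation above the screen-wide mean of compound activation plus 3 SD, cut at about 130% in these data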
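Material: STAT3-luciferase reporter U3A cells; Probe or stimulus: IL-6 (33 ng/mL); Incubation: compound pre-incubation 1 h before IL-6, then 6 h stimulation at 37 °C; Technique: luminescence from STAT3-driven luciferase reporter; Evaluation: % activation versus median of IL-6-stimulated wells; Controls: IL-6-only high control.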
AHR act: human AHR activation; P35869; AHR-responsive luciferase reporter cells, luminescence; activation, % at 5 µM; 320,000 compounds, 2.5% hits; AID 2796; in the data active = activation above about 47%
Target sequence (P35869 whole entry, looked up): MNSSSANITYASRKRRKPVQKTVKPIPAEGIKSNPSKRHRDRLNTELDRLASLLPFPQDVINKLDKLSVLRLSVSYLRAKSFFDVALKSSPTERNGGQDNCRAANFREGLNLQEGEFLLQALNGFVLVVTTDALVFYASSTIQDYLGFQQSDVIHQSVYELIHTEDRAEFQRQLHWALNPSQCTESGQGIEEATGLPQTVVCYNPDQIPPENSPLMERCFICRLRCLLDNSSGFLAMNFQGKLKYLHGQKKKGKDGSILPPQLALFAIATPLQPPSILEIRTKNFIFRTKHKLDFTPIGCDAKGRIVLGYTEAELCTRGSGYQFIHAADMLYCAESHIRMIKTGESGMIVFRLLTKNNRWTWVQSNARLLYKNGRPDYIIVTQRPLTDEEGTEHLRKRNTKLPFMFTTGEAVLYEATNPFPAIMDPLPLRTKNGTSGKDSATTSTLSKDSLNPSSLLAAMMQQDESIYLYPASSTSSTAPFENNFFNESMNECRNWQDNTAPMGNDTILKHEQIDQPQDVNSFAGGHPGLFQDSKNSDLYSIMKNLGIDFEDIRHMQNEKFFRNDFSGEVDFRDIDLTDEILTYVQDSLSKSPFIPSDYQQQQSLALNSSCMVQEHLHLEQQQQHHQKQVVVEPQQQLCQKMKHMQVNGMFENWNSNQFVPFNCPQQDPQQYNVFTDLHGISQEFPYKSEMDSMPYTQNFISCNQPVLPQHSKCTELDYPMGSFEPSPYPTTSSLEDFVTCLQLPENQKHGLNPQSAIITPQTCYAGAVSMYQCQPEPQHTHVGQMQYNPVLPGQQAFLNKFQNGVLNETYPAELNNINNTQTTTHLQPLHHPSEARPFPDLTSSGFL
GAA30 counter: counter-screen for GAA850 frataxin promoter activators: GAA30 promoter activation; shares compounds with GAA850 FXN act; HEK293 lucGAA30 FXN promoter luciferase, 24 h; DMSO = 0%, 5 µM ipriflavone = 100%; activation, % at 6 µM; 1,900 compounds, 66% hits;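 active = mean activation above the mean of solvent-only control wells plus 3 SD, cut at about 22% in these data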;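 also: counterscreen of GAA850 promoter hits where activity marks nonselective or luminescence artifacts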
GAA850 confirm: GAA850 FXN promoter activation confirmation; shares compounds with GAA850 FXN act; HEK293 lucGAA850 FXN promoter luciferase reporter, 24 h; 100% = activation by SAHA; activation, % at 6 µM; 1,900 compounds, 86% hits;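 active = mean activation above a set limit taken from the primary screen, cut at about 8% in these data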
A number is an active result; 0 = inactive; - = no result given.

SMILES | GAA850 FXN act | ABCB6 inh 2 | STAT3 act | AHR act | GAA30 counter | GAA850 confirm
CCSc1nc2c(c(=O)[nH]c(=O)n2C)n1Cc1ccc(Cl)cc1 | 7.6 | 0 | 0 | 0 | 22.9 | 17.7
COc1ccccc1Nc1nc(N)nc(-c2oc3ccccc3c2C)n1 | 0 | 0 | 0 | 0 | - | -
CN(C)c1ncnc2sc(-c3ccccc3)cc12 | 9.0 | 0 | - | 0 | 46 | 18
O=C(CSC(=S)N1CCSCC1)c1ccc(Cl)cc1 | 9.8 | 0 | 0 | 0 | 114 | 42
CCCCOC(=O)Nc1ccc2c(C)cc(=O)oc2c1 | 7.7 | 0 | 0 | 0 | 120 | 39
O=C(O)c1ccccc1NN=C1CCCCC1 | 9.0 | 0 | 0 | 0 | 38 | 0
CC(=O)OC[C@@H]1CN(Cc2ccccc2)C[C@H](n2cnc3c(NC4CCCC4)ncnc32)O1 | 0 | 0 | - | - | - | -
COC(=O)c1c(-c2cccs2)csc1NC(=O)c1cccnc1 | 9.8 | 0 | 0 | 0 | 69 | 26
CC(=O)Nc1ccc(N/C=C/C(=O)c2ccc(C)o2)cc1 | 8.9 | 0 | 0 | 0 | 95 | 30
C[C@H]1c2cccc(O)c2C(=O)C2C(=O)C3(O)C(=O)C(C(N)=O)C(=O)[C@@H](N(C)C)[C@@H]3[C@@H](O)[C@@H]21 (stereo partly drawn) | 14 | 0 | - | 0 | 41 | 13
COc1ccc(OC)c(-c2cc(C(=O)Nc3c(C)nn(Cc4ccc(Cl)cc4)c3C)no2)c1 | 0 | 0 | 0 | 0 | - | -
Cc1c2ccncc2cc2c1[nH]c1ccccc12 | 0 | 0 | - | - | - | -
Clc1ccc(-c2noc(CSc3nnc(Cc4cccs4)n3-c3ccccc3)n2)cc1 | 15 | 0 | 0 | 0 | 0 | 0
Clc1ccccc1C1Nc2cccc3cccc(c23)N1 | 0 | 0 | - | 0 | - | -
O=C(COC(=O)c1cc(S(=O)(=O)N2CCOCC2)c(Cl)cc1Cl)c1ccc[nH]1 | 0 | 0 | - | 0 | - | -
CC(/C=C/c1ccc(OCc2ccccc2)cc1)=N\O | 7.9 | 0 | 0 | 0 | 117 | 38
Cc1ccc(NN2C(=O)C=C(c3ccccc3)C2=O)cc1 | 10.0 | 0 | 0 | - | 32.2 | 28.3
Cc1cccc(NC(=O)c2c(F)c(F)c(F)c(F)c2F)c1 | 0 | 0 | 0 | 0 | - | -
CCOC(=O)c1cc(C#N)c(N2CCN(c3ccc(OC)cc3)CC2)[nH]c1=O | 0 | 0 | 0 | 0 | - | -
CC(C)(C)OC(=O)CC(S(=O)(=O)c1ccccc1)S(=O)(=O)c1ccccc1 | 18 | 0 | - | - | 0 | 42
Cc1sc(N)nc1-c1ccc2c(c1)OCCO2 | 0 | 0 | - | 0 | - | -
COc1ccc(OC)c(/C(O)=C/C(=O)C(=O)Nc2ccccc2OC)c1 | 0 | 0 | 0 | 0 | - | -
O=C(Oc1ccccc1/C=C\C(=O)c1cc2ccccc2o1)c1ccccc1 | 8.7 | 0 | 0 | 67.8 | 110.8 | 42.7
CCOC(=O)c1cc(C)n(CCc2ccccc2)c1C | 0 | 0 | 0 | 0 | - | -
Cc1cc(=O)n2c(C(=O)Nc3ccc(C)c(C)c3)c(C(=O)Nc3ccccc3)sc2n1 | 0 | 0 | 0 | 0 | - | -
SMILES | GAA850 FXN act | ABCB6 inh 2 | STAT3 act | AHR act | GAA30 counter | GAA850 confirm
c1cnc2c(SCc3ccc(-c4nnco4)cc3)cccc2c1 | 8.4 | 0 | 0 | 0 | 73.9 | 26.6
CN=c1scc(-c2ccccc2F)n1/N=C/c1ccc(O)c(O)c1O | 0 | 0 | 0 | - | - | -
CCOC(=O)c1cc(-c2ccc(OC)cc2)n(CCC(=O)NCCN2CCC(C)CC2)c1C | 17 | 0 | 0 | 0 | 26 | 15
C=CCn1nnc2sc3c(c2c1=O)CCC(C)C3 (stereo not drawn) | 8.7 | 0 | 0 | 0 | 71 | 30
N#CCSc1ccc2nc(-c3ccccc3)cn2n1 | 7.7 | 0 | - | 0 | 119 | 31
O=C(Nc1cccnc1)c1cnn2cccnc12 | 0 | 0 | 0 | 0 | - | -
O=C1[C@H]2[C@@H](c3ccc(F)cc3)N3C(=O)N(c4ccc(Br)cc4)C(=O)[C@@]3(Cc3ccccc3)[C@H]2C(=O)N1C1CCCCC1 | 9.1 | 0 | - | 0 | 0 | 0
O=C1c2ccccc2C(=O)N1CCc1c[nH]c2ccccc12 | 9.0 | 0 | 0 | 0 | 88 | 37
Cn1c(CC(=O)Nc2ccccc2F)nnc1SCC(=O)NC1CCCCC1 | 0 | 0 | - | 0 | - | -
C=CCn1c(O)c(C2=c3ccccc3=NC2=O)c2ccccc21 | 0 | 0 | - | 0 | - | -
COC(=O)c1ccc(C2NC(=O)c3c(sc(C)c3C)N2)cc1 (stereo not drawn) | 0 | 0 | - | 0 | - | -
CCCn1nnnc1NCc1cccn1C | 0 | 0 | 0 | 0 | - | -
CCCCOc1ccccc1NC(=O)CC1Nc2ccccc2NC1=O (stereo not drawn) | 0 | 0 | - | 0 | - | -
O=C(Cn1cc(SCc2ccccc2Cl)c2ccccc21)N1CCOCC1 | 9.9 | 0 | 0 | 0 | 132.9 | 42.9
C=CCn1c(-c2csc(-c3ccc(OC)c(OC)c3)n2)n[nH]c1=S | 7.6 | 0 | 0 | 0 | 0 | 11
COc1cc2c(cc1OC)-c1cc(Nc3ccccc3Br)nc(=O)n1CC2 | 9.2 | 0 | - | 0 | 0 | 16
CCCCOC(=O)Nc1nnc(CC)s1 | 7.7 | 0 | 0 | 0 | 51.0 | 27.4
COc1cc2c(cc1OC)-c1cc(NC3CCCCCC3)nc(=O)n1CC2 | 12 | 0 | 0 | 0 | 26 | 12
O=C(C=Cc1ccc2c(c1)OCO2)c1ccccc1 | 0 | 0 | - | - | - | -
COc1ccc(C(=O)CSc2nnc(CNC(=O)c3ccc(OC)c(OC)c3)n2C)cc1 | 0 | 0 | 0 | 0 | - | -
COc1ccc(CC(=O)Nc2c3c(nn2C(C)(C)C)CS(=O)C3)cc1 (stereo not drawn) | 0 | 0 | 0 | 0 | - | -
Cc1sc2c(c1C)CN(Cc1ccncc1)CN2C(=O)c1ccco1 | 0 | 0 | 0 | 0 | - | -
CCCc1cc(C(=O)Nc2cc(C)ccc2O)no1 | 10 | 0 | - | 0 | 91 | 43
COc1ccc(-c2cnnc(N/N=C/c3ccc(O)cc3)n2)cc1 | 7.6 | 0 | 0 | 0 | 68 | 36
CCSc1ncnc2c1oc1ccccc12 | 0 | 0 | 0 | 0 | - | -
SMILES | GAA850 FXN act | ABCB6 inh 2 | STAT3 act | AHR act | GAA30 counter | GAA850 confirm
CC(/C=N/NC(=O)c1sc(N)nc1C)=C\c1ccccc1 | 8.1 | 0 | 0 | 0 | 116 | 41
COc1cccc(C(=O)Oc2ccccc2/C=C\C(=O)c2cc3ccccc3o2)c1 | 7.8 | 0 | 0 | - | 95.2 | 45.3
O=C(N/N=C/c1ccccn1)c1ccccc1 | 0 | 0 | 0 | 0 | - | -
CCN(CC)S(=O)(=O)c1ccc(C(=O)OCCN2C(=O)c3cccc4c(N5CCOCC5)ccc(c34)C2=O)cc1 | 8.5 | 0 | 0 | 0 | 0 | 0
COc1ccc(NC(=S)Nc2ccccc2C(F)(F)F)cc1 | 0 | 0 | 0 | 0 | - | -
CCOC(=O)c1sc(=NC(=O)c2cccs2)n(C)c1C | 0 | 0 | 0 | 0 | - | -
Cc1[nH]c2ccccc2c1/C=N/NC(N)=S | 0 | 0 | - | 0 | - | -
Brc1ccc(-c2nc3ccccc3s2)s1 | 0 | 0 | 0 | 0 | - | -
CCCCCC(=O)Nc1ccc(C(=O)COC(=O)CN2C(=O)NC3(CCCC3)C2=O)cc1 | 0 | 0 | - | 0 | - | -
O=C(Nc1ccc(Cl)cc1)C1CCCCN1S(=O)(=O)c1ccccc1 (stereo not drawn) | 7.9 | 0 | - | 0 | 24 | 8.3

Screening results as filed in PubChem BioAssay.
